Values belong to the compound of their own block, whether it stands above or below them. Activity calls are given as the source filed them. The rule behind the calls is not given here.
Key:
Prunus dulcis [1] = assay: Inhibition of almond beta-glucosidase at 10 uM using p-nitrophenyl glycopyranoside preincubated for 5 mins followed by substrate addition measured after 20 mins by visible absorption spectroscopic method relative to control
In short: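 Crude click-reaction products screened in situ. Azide (final 15 mM) was reacted with each alkyne using sodium ascorbate/CuSO4 in tBuOH–H2O for 24 h at rt, then diluted with water. Tested at 10 μM per well, assuming quantitative conversion, against almond β-glucosidase at pH 5, 37 °C. p-Nitrophenyl glycoside read-out at 405 nm.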

[2] = biological target: Alpha-galactosidase (Coffea arabica) (UniProt Q42656); assay: Inhibition of coffee beans alpha-galactosidase at 1 mM using p-nitrophenyl glycopyranoside preincubated for 5 mins followed by substrate addition measured after 20 mins by visible absorption spectroscopic method relative to control
Sequence of Alpha-galactosidase (Coffea arabica) (Q42656 16-378 limits assumed): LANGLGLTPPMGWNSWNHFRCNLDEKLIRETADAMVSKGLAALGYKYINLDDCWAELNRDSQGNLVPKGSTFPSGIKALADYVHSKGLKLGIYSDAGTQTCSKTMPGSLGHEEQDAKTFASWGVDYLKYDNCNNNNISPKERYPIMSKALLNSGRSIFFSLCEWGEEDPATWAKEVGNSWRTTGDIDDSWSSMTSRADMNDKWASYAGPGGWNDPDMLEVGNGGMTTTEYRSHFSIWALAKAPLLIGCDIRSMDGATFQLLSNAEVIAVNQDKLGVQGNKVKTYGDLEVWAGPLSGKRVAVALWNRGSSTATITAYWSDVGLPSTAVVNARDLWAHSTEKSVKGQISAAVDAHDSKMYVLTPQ
In short: (§1)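 Test compound at 1 mM in well. Mix: 0.01–0.5 units/mL enzyme plus 10 mM p-nitrophenyl glycopyranoside (aqueous solution), buffered to the enzyme's optimal pH. Enzyme and inhibitor preincubated 5 min at rt. Substrate then added and incubated 20 min at 37 °C. Stopped with sodium borate (pH 9.8). p-Nitrophenolate read at 405 nm. Duplicates averaged.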

Oryza sativa = assay: Inhibition of rice alpha-glucosidase at 1 mM using p-nitrophenyl glycopyranoside preincubated for 5 mins followed by substrate addition measured after 20 mins by visible absorption spectroscopic method relative to control; in short: as §1
[3] = biological target: Beta-galactosidase (Escherichia coli) (UniProt Q8VNN2); assay: Inhibition of Escherichia coli beta-galactosidase at 1 mM using p-nitrophenyl glycopyranoside preincubated for 5 mins followed by substrate addition measured after 20 mins by visible absorption spectroscopic method relative to control; in short: as §1
Sequence of Beta-galactosidase (Escherichia coli) (Q8VNN2 whole entry, looked up): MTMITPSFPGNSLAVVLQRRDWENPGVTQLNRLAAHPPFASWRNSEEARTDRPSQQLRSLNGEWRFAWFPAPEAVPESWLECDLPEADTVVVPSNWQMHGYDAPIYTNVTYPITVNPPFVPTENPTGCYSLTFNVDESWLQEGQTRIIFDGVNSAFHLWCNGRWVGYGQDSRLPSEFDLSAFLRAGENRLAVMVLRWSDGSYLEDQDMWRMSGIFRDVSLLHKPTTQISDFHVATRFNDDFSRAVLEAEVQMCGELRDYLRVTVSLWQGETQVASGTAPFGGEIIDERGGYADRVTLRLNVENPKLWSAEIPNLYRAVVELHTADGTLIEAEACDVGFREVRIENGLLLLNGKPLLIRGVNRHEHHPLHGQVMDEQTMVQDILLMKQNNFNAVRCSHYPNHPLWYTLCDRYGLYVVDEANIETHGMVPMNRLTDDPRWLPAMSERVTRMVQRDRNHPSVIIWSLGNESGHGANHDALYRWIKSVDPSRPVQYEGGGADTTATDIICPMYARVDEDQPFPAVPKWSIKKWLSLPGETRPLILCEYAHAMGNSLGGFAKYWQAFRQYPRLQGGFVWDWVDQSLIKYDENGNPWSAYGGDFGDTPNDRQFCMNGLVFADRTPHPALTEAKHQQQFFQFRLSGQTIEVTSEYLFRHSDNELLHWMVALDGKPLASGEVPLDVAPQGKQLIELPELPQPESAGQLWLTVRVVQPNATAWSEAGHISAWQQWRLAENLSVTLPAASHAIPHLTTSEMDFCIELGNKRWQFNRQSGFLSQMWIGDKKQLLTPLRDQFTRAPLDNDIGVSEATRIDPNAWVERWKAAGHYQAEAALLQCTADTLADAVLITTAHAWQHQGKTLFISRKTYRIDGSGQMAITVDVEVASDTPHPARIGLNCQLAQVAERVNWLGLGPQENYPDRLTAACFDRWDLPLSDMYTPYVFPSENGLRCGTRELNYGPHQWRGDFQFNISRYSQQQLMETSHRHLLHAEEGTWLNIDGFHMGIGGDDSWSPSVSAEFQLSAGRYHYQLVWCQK

Saccharomyces cerevisiae = assay: Inhibition of yeast alpha glucosidase at 1 mM using p-nitrophenyl glycopyranoside preincubated for 5 mins followed by substrate addition measured after 20 mins by visible absorption spectroscopic method relative to control; in short: as §1
Prunus dulcis [4] = assay: Inhibition of almond beta-glucosidase at 1 mM using p-nitrophenyl glycopyranoside preincubated for 5 mins followed by substrate addition measured after 20 mins by visible absorption spectroscopic method relative to control; in short: as §1
Canavalia ensiformis = assay: Inhibition of jack bean beta-N-acetylglucosaminidase at 1 mM using p-nitrophenyl glycopyranoside preincubated for 5 mins followed by substrate addition measured after 20 mins by visible absorption spectroscopic method relative to control; in short: as §1
Cornu aspersum = assay: Inhibition of snail beta-mannosidase at 1 mM using p-nitrophenyl glycopyranoside preincubated for 5 mins followed by substrate addition measured after 20 mins by visible absorption spectroscopic method relative to control; in short: as §1
Bos taurus = species on record: Bos taurus; assay: Inhibition of bovine kidney alpha-L-fucosidase at 1 mM using p-nitrophenyl glycopyranoside preincubated for 5 mins followed by substrate addition measured after 20 mins by visible absorption spectroscopic method relative to control; in short: as §1
[5] = biological target: T1, Alpha-mannosidase (Canavalia ensiformis) (UniProt C0HJB3); assay: Inhibition of jack bean alpha-mannosidase at 1 mM using p-nitrophenyl glycopyranoside preincubated for 5 mins followed by substrate addition measured after 20 mins by visible absorption spectroscopic method relative to control; in short: as §1
T1 sequence (whole entry): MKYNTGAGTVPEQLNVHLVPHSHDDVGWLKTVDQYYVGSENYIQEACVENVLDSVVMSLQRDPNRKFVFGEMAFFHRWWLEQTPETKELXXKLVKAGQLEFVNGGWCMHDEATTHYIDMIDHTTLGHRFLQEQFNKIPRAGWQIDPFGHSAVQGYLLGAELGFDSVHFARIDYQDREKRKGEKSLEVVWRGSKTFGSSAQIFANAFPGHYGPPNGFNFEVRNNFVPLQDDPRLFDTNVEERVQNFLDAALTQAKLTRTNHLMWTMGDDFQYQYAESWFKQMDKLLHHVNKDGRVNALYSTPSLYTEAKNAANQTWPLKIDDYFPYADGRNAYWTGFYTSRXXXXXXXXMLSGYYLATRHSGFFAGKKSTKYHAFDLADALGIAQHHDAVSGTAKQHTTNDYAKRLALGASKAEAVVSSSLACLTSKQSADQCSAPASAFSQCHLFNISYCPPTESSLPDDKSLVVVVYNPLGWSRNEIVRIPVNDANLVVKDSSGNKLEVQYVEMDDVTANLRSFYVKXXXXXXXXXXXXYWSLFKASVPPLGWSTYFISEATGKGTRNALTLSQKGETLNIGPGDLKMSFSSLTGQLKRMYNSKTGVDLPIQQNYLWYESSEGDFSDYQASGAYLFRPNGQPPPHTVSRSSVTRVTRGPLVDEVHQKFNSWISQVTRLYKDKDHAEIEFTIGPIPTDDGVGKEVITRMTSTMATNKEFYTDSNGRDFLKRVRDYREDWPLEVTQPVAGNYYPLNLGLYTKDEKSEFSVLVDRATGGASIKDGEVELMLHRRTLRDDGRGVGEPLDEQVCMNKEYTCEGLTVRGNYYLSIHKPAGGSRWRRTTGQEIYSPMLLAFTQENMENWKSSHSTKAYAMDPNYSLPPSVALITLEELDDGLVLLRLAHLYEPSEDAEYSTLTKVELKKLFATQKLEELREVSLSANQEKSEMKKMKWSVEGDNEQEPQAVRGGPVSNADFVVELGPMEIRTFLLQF

[6] = biological target: T2, Beta-galactosidase (Aspergillus oryzae) (UniProt B7VU80); assay: Inhibition of Aspergillus oryzae beta-galactosidase at 1 mM using p-nitrophenyl glycopyranoside preincubated for 5 mins followed by substrate addition measured after 20 mins by visible absorption spectroscopic method relative to control; in short: as §1
T2 sequence (whole entry): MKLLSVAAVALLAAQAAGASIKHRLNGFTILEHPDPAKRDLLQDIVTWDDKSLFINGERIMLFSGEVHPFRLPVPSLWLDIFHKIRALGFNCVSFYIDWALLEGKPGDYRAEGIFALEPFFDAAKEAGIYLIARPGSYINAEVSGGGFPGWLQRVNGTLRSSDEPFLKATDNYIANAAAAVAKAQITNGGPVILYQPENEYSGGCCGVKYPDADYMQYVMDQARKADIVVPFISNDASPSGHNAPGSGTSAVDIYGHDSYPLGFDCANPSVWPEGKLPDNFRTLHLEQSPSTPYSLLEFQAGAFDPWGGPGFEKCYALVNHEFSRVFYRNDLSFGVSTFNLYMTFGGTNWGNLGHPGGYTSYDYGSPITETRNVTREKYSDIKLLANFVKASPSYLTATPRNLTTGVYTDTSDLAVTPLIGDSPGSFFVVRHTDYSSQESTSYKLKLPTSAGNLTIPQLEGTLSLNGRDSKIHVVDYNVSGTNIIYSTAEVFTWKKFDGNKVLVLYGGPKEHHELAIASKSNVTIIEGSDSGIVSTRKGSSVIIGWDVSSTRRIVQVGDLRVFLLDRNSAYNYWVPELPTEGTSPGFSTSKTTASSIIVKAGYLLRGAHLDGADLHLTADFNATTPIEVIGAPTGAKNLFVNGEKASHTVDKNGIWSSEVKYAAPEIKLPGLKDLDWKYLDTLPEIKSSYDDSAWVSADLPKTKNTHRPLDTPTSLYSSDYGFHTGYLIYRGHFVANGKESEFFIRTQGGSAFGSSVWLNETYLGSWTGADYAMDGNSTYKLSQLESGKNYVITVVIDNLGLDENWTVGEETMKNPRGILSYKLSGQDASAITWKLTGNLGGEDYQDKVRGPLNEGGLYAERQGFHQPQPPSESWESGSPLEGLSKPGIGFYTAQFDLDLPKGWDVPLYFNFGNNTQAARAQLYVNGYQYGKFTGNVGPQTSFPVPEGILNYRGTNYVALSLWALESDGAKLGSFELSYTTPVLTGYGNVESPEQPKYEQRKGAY

Aspergillus niger = assay: Inhibition of Aspergillus niger amyloglucosidase at 1 mM using p-nitrophenyl glycopyranoside preincubated for 5 mins followed by substrate addition measured after 20 mins by visible absorption spectroscopic method relative to control; in short: as §1

Structure (SMILES): CN(Cc1ccccc1)Cc1cn(C[C@@H]2NC[C@@H](O)[C@H]2O)nn1
inhibition (Prunus dulcis [1]): inactive

Structure (SMILES): COc1ccc2cc(-c3cn(C[C@@H]4NC[C@@H](O)[C@H]4O)nn3)ccc2c1
inhibition (Prunus dulcis [1]): inactive

Structure (SMILES): [N-]=[N+]=NC[C@@H]1NC[C@@H](O)[C@H]1O
inhibition [2]: 44%
inhibition (Oryza sativa): inactive
inhibition [3]: inactive
inhibition (Saccharomyces cerevisiae): inactive
inhibition (Prunus dulcis [4]): inactive
inhibition (Canavalia ensiformis): inactive
inhibition (Cornu aspersum): inactive
inhibition (Prunus dulcis [1]): inactive
inhibition (Bos taurus): 33%
inhibition [5]: 71%
inhibition [6]: inactive
inhibition (Aspergillus niger): inactive

Structure (SMILES): O[C@H]1[C@@H](O)CN[C@@H]1Cn1cc(-c2ccccc2)nn1
inhibition [2]: inactive
inhibition (Oryza sativa): inactive
inhibition [3]: inactive
inhibition (Saccharomyces cerevisiae): inactive
inhibition (Prunus dulcis [4]): 49%
inhibition (Canavalia ensiformis): inactive
inhibition (Cornu aspersum): inactive
inhibition (Bos taurus): inactive
inhibition [5]: 60%
inhibition [6]: inactive
inhibition (Aspergillus niger): inactive

Structure (SMILES): O=C(NC[C@@H]1NC[C@@H](O)[C@H]1O)c1ccccc1
inhibition [2]: inactive
inhibition (Oryza sativa): inactive
inhibition [3]: inactive
inhibition (Saccharomyces cerevisiae): inactive
inhibition (Prunus dulcis [4]): 79%
inhibition (Canavalia ensiformis): 17%
inhibition (Cornu aspersum): inactive
inhibition (Bos taurus): 15%
inhibition [5]: 71%
inhibition [6]: inactive
inhibition (Aspergillus niger): inactive

Structure (SMILES): O=C(NCc1cn(C[C@@H]2NC[C@@H](O)[C@H]2O)nn1)c1ccccc1
inhibition (Prunus dulcis [1]): inactive

Structure (SMILES): O[C@@H]1[C@@H](c2cn(Cc3ccccc3)nn2)NC[C@@H]1O
inhibition [2]: inactive
inhibition (Oryza sativa): inactive
inhibition [3]: inactive
inhibition (Saccharomyces cerevisiae): inactive
inhibition (Prunus dulcis [4]): inactive
inhibition (Canavalia ensiformis): inactive
inhibition (Cornu aspersum): inactive
inhibition (Bos taurus): 21%
inhibition [5]: 30%
inhibition [6]: inactive
inhibition (Aspergillus niger): inactive

Structure (SMILES): OCc1ccc(-c2cn(C[C@@H]3NC[C@@H](O)[C@H]3O)nn2)cc1
inhibition (Prunus dulcis [1]): inactive

Structure (SMILES): O[C@@H]1[C@H](O)CN[C@H]1CNC(=S)Nc1ccccc1
inhibition [2]: 16%
inhibition (Oryza sativa): inactive
inhibition [3]: inactive
inhibition (Saccharomyces cerevisiae): inactive
inhibition (Prunus dulcis [4]): 74%
inhibition (Canavalia ensiformis): inactive
inhibition (Cornu aspersum): 45%
inhibition (Bos taurus): inactive
inhibition [5]: inactive
inhibition [6]: inactive
inhibition (Aspergillus niger): 18%

Structure (SMILES): O[C@@H]1[C@H](O)CN[C@H]1Cn1cc(C2(O)CCCCC2)nn1
inhibition (Prunus dulcis [1]): inactive

Structure (SMILES): COc1ccc(-c2cn(C[C@@H]3NC[C@@H](O)[C@H]3O)nn2)cc1
inhibition (Prunus dulcis [1]): inactive

Structure (SMILES): O[C@@H]1[C@H](O)CN[C@H]1c1cn(Cc2ccccc2)nn1
inhibition [2]: inactive
inhibition (Oryza sativa): inactive
inhibition [3]: inactive
inhibition (Saccharomyces cerevisiae): inactive
inhibition (Prunus dulcis [4]): inactive
inhibition (Canavalia ensiformis): inactive
inhibition (Cornu aspersum): inactive
inhibition (Bos taurus): 71%
inhibition [5]: inactive
inhibition [6]: inactive
inhibition (Aspergillus niger): inactive

Now from value to compound:

inhibition (Prunus dulcis [1]): inactive
Structure (SMILES): Cc1ccc(S(=O)(=O)OCCOCCOCCOCCOCCOCCOCc2cn(C[C@@H]3NC[C@@H](O)[C@H]3O)nn2)cc1

inhibition (Prunus dulcis [1]): inactive
Structure (SMILES): Cc1oc(CO)cc1C(=O)NCc1cn(C[C@@H]2NC[C@@H](O)[C@H]2O)nn1

inhibition (Prunus dulcis [1]): inactive
Structure (SMILES): O[C@@H]1[C@H](O)CN[C@H]1Cn1cc(COc2ccccc2)nn1

inhibition (Prunus dulcis [1]): inactive
Structure (SMILES): COC(=O)c1cn(C[C@@H]2NC[C@@H](O)[C@H]2O)nn1

inhibition (Prunus dulcis [1]): inactive
Structure (SMILES): NCc1cn(C[C@@H]2NC[C@@H](O)[C@H]2O)nn1

inhibition (Prunus dulcis [1]): inactive
Structure (SMILES): O=C(O)CCCc1cn(C[C@@H]2NC[C@@H](O)[C@H]2O)nn1

inhibition (Prunus dulcis [1]): inactive
Structure (SMILES): O[C@@H]1[C@H](O)CN[C@H]1Cn1cc(CC2CCCCC2)nn1

inhibition (Prunus dulcis [1]): inactive
Structure (SMILES): OCCOCc1cn(C[C@@H]2NC[C@@H](O)[C@H]2O)nn1

inhibition (Prunus dulcis [1]): inactive
Structure (SMILES): OCc1cn(C[C@@H]2NC[C@@H](O)[C@H]2O)nn1

inhibition (Prunus dulcis [1]): inactive
Structure (SMILES): OCCOCCOCCOCCOCCOCCOCc1cn(C[C@@H]2NC[C@@H](O)[C@H]2O)nn1

inhibition (Prunus dulcis [1]): inactive
Structure (SMILES): OCCCc1cn(C[C@@H]2NC[C@@H](O)[C@H]2O)nn1

Reference: ChEMBL document CHEMBL4190262, “Tuning of β-glucosidase and α-galactosidase inhibition by generation and in situ screening of a library of pyrrolidine-triazole hybrid molecules” (Eur J Med Chem, 2017)
